Measurements as given in ChEMBL document CHEMBL1138808, “Synthesis and anticancer activity of simplified indenoisoquinoline topoisomerase I inhibitors lacking substituents on the aromatic rings” (2004).

What was measured:
[1] = Growth inhibitory activity against human CNSSF-539 cell line; assay type: functional
How it was run: (§1)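 Growth inhibition in human cancer cell culture. GI50 is the concentration giving 50% growth inhibition. Compounds were tested at concentrations up to […].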

[2] = biological target: T1, DNA topoisomerase 1 (Homo sapiens) (UniProt P11387); assay: Induction of topoisomerase I mediated DNA cleavage; greater activity than parent compound 1
T1 sequence (whole entry): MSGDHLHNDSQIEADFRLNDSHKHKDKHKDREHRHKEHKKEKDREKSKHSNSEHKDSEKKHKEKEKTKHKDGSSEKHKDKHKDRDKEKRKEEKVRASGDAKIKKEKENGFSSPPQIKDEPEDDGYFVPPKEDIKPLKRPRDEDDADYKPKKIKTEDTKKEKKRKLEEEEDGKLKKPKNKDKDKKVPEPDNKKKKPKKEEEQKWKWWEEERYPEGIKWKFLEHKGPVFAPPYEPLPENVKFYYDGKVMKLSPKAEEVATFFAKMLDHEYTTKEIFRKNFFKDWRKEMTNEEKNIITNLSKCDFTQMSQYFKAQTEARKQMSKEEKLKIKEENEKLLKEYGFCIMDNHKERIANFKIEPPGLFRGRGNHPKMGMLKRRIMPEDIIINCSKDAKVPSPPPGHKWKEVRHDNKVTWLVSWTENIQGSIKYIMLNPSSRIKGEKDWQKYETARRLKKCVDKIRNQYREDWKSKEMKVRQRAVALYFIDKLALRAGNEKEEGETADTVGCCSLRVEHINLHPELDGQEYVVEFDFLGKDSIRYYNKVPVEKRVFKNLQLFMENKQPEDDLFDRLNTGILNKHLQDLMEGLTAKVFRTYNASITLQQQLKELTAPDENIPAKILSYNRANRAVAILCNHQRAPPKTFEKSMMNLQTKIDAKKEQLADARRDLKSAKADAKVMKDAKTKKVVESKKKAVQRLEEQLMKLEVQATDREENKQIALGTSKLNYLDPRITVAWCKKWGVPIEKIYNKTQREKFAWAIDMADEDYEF

[3] = tested on: Panel (Carcinoma cell lines); assay: Mean graph mid point for growth inhibition of human cancer cell lines; assay type: functional; parameters: unit not given here
How it was run: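 Mean graph midpoint of growth inhibition, taken across all human cancer cell lines successfully tested. Compounds were tested at concentrations up to […], and GI50 is the concentration giving 50% growth inhibition.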

[4] = biological target: T1, DNA topoisomerase 1 (Homo sapiens); assay: Induction of topoisomerase I mediated DNA cleavage; Activity similar to parent compound 1
[5] = biological target: T1, DNA topoisomerase 1 (Homo sapiens); assay: Induction of topoisomerase I mediated DNA cleavage; Activity similar to 1 uM camptothecin
SN12C = assay: Growth inhibitory activity against human renal SN12C cell line; assay type: functional; how it was run: as §1
MDA-MB-435 = assay: Growth inhibitory activity against human breast MDA-MB-435 cell line; assay type: functional; how it was run: as §1
UACC-62 = assay: Growth inhibitory activity against human melanoma UACC-62 cell line; assay type: functional; how it was run: as §1
DU-145 = assay: Growth inhibitory activity against human prostate DU-145 cell line; assay type: functional; how it was run: as §1
HOP-62 = assay: Growth inhibitory activity against human lung HOP-62 cell line; assay type: functional; how it was run: as §1
HCT-116 = assay: Growth inhibitory activity against human colon HCT116 cell line; assay type: functional; how it was run: as §1
[6] = biological target: T1, DNA topoisomerase 1 (Homo sapiens); assay: Induction of topoisomerase I mediated DNA cleavage; Activity similar to 1 uM camptothecin; weak activity
OVCAR-3 = assay: Growth inhibitory activity against human ovarian OVCAR-3 cell line; assay type: functional; how it was run: as §1
[7] = biological target: T1, DNA topoisomerase 1 (Homo sapiens); assay: Induction of topoisomerase I mediated DNA cleavage; weak activity
[8] = biological target: T1, DNA topoisomerase 1 (Homo sapiens); assay: Induction of topoisomerase I mediated DNA cleavage; Greater activity than parent compound 1

SMILES | DNA cleavage [2] | DNA cleavage [4] | DNA cleavage [5] | GI50 (MDA-MB-435) | GI50 (DU-145) | GI50 (HCT-116) | DNA cleavage [6] | GI50 (OVCAR-3) | DNA cleavage [7] | DNA cleavage [8] | GI50 [1] | Mean graph mid point [3] | GI50 (SN12C) | GI50 (UACC-62) | GI50 (HOP-62)
O=C1c2ccccc2-c2c1c1ccccc1c(=O)n2CCCO |  | Activity similar to parent compound 1 |  |  |  |  |  |  |  |  | 52500 nM |  |  |  | 
O=C1c2ccccc2-c2c1c1ccccc1c(=O)n2CCCn1ccnc1 |  |  | Activity similar to 1 uM camptothecin |  |  |  |  |  |  |  | 2340 nM | 1.86 |  |  | 
O=C1c2ccccc2-c2c1c1ccccc1c(=O)n2CCCl |  |  |  |  |  |  | +/- |  |  |  | 2240 nM |  |  |  | 
CCn1c2c(c3ccccc3c1=O)C(=O)c1cc3c(cc1-2)OCO3 | greater activity than compound 1 |  |  | > 100000 nM | > 100000 nM | 95500 nM |  | 89100 nM |  |  | 40700 nM | 51.3 | > 100000 nM | 20000 nM | 36300 nM
CN(C)CCCn1c2c(c3ccccc3c1=O)C(=O)c1ccccc1-2 | greater activity than compound 1 |  |  | 2820 nM | 1320 nM | 580 nM |  | 1700 nM |  |  |  | 1.86 | 910 nM | 510 nM | 1740 nM
Cl.NCCn1c2c(c3ccccc3c1=O)C(=O)c1ccccc1-2 | greater activity than compound 1 |  |  | 920 nM | 760 nM | 270 nM |  | 710 nM |  |  | 210 nM | 0.53 | 490 nM | 920 nM | 620 nM
Cl.Cl.O=C1c2ccccc2-c2c1c1ccccc1c(=O)n2CCCNCCCn1ccnc1 |  | Activity similar to parent compound 1 |  | 1450 nM | 410 nM | 1580 nM |  | 1780 nM |  |  | 1070 nM | 1 | 2000 nM | 6920 nM | 410 nM
O=C1c2ccccc2-c2c1c1ccccc1c(=O)n2CCN1CCNCC1 |  |  |  | 1950 nM | 3090 nM | 580 nM |  | 1120 nM | Weak activity |  | 1990 nM | 1.86 | 2190 nM | 1380 nM | 1910 nM

The next lines start with results.

DNA cleavage [2] | DNA cleavage [4] | DNA cleavage [5] | GI50 (MDA-MB-435) | GI50 (DU-145) | GI50 (HCT-116) | DNA cleavage [6] | GI50 (OVCAR-3) | DNA cleavage [7] | DNA cleavage [8] | SMILES | GI50 [1] | Mean graph mid point [3] | GI50 (SN12C) | GI50 (UACC-62) | GI50 (HOP-62)
greater activity than compound 1 |  |  |  |  |  |  |  |  |  | COc1cc2c3c(n(CCCN)c(=O)c2cc1OC)-c1cc2c(cc1C3=O)OCO2.Cl | 260 nM | 0.16 |  |  | 
 | Activity similar to parent compound 1 |  | 96000 nM | 37000 nM | 35000 nM |  |  |  |  | COc1cc2c3c(n(C)c(=O)c2cc1OC)-c1cc2c(cc1C3=O)OCO2 | 41000 nM | 20 | 68000 nM | 4200 nM | 1300 nM
 |  |  | 25700 nM | 7590 nM | 22400 nM |  | 18200 nM | Weak activity |  | O=C1c2cc3c(cc2-c2c1c1ccccc1c(=O)n2CCCBr)OCO3 | 370 nM | 9.77 | 230 nM |  | 
 |  |  | 1040 nM | 400 nM | 68 nM |  | 860 nM |  | Greater activity than compound 1 | COc1cc2c3c(n(CCN)c(=O)c2cc1OC)-c1cc2c(cc1C3=O)OCO2.Cl | 1300 nM | 0.34 | 360 nM | 140 nM | 580 nM
 |  |  |  | > 10 nM |  |  | 350 nM |  | Greater activity than compound 1 | COc1cc2c3c(n(CCCNCCO)c(=O)c2cc1OC)-c1cc2c(cc1C3=O)OCO2.Cl | 40 nM | 0.11 | > 10 nM |  | 
